Consider 7 compounds from publication PMC3431965 (The Journal of organic chemistry, 2012).

Assay [1] deals with T1, ceramide-specific glucosyltransferase (Mus musculus, UniProt O88693).
T1 sequence (O88693 1-394): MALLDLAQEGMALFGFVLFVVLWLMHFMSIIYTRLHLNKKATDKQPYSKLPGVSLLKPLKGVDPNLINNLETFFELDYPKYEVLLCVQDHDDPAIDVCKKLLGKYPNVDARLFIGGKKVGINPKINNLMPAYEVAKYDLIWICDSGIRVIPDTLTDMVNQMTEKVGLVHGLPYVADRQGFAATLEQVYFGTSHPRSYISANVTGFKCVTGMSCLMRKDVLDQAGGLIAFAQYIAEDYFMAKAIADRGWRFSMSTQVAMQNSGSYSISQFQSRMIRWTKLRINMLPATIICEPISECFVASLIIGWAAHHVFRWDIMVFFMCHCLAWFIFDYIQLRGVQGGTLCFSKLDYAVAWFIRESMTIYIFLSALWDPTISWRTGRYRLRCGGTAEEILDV
The assay can be described thus: Ceramide-specific glucosyltransferase assay, mouse testicular microsomes. Type of assay: biochemical, C57BL/6 mouse. Conditions: for ceramide-specific glucosyltransferase IC50 (C57BL/6, mouse): mouse testicular microsomes, n.i. = no inhibition at 1000 µM concentration.

The target in assay [2] is T2, ceramide-specific glucosyltransferase (Rattus norvegicus, UniProt Q9R0E0).
T2 sequence (Q9R0E0 1-394): T1 sequence (O88693 1-394) with D96E, K164R, R249K, T377A
Kind of assay: Ceramide-specific glucosyltransferase assay, rat testicular microsomes. Type of assay: biochemical, Long Evans (LE) rat. Conditions: for ceramide-specific glucosyltransferase IC50 (LE rat): rat testicular microsomes, n.i. = no inhibition at 1000 µM concentration.

For assay [3], the target named is T3, testicular β-glucosidase 2 (Rattus norvegicus, UniProt Q5M868).
T3 sequence (Q5M868 1-912): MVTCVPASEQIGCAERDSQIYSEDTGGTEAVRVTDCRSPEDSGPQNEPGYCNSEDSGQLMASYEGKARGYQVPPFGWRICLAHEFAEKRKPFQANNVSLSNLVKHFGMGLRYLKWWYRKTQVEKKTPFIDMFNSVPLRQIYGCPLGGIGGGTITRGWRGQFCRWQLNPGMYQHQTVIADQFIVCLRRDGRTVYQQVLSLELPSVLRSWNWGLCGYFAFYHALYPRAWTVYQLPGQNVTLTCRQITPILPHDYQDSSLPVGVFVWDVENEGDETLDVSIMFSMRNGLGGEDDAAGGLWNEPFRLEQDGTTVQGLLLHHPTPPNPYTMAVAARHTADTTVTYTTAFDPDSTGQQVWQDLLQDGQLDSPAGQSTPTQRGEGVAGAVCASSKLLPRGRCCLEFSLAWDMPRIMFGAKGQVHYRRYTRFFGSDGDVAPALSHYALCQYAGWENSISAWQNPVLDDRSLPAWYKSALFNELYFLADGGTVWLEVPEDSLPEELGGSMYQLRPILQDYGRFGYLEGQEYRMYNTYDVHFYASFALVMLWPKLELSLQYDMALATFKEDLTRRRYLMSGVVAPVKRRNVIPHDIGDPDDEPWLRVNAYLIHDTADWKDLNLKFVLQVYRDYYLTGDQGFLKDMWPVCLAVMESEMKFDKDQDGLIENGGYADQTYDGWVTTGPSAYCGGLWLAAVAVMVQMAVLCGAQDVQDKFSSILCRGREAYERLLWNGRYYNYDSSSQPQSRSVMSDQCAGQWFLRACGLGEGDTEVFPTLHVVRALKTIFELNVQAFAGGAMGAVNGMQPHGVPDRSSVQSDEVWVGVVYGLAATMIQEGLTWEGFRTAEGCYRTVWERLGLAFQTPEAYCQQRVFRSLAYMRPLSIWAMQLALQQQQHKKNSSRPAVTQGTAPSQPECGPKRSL
Kind of assay: Testicular glucosidase assay. Format: biochemical, Long Evans (LE) rat. The conditions noted are these: for β-glucosidase 2 IC50 (LE rat): rat testicular microsomes, n.i. = no inhibition at 1000 µM concentration.

The test system of assay [4] is α-glucosidase (Saccharomyces cerevisiae). Kind of assay: Glycosidase inhibition assay, α-glucosidase. Format: biochemical. The conditions noted are these: 100 µM compound; substrate at Km.
Assay [5] concerns β-glucosidase (almond). The assay can be described thus: Glycosidase inhibition assay, β-glucosidase. The conditions noted are these: substrate at Km; for β-Glc % Ra (% remaining activity at 100 µM): 100 µM compound. Type of assay: biochemical. In short, it runs like this:
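Enzyme is added last; incubation is 4–5 min at room temperature, then 0.2 M sodium borate (pH 9.8) quenches. Absorbance at 405 nm gives % remaining activity at 100 µM compound. IC50 comes from non-linear fitting of relative activity versus concentration to a Hill-slope equation.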

For assay [6], the target named is α-galactosidase (green coffee beans) (Coffea arabica, UniProt Q42656). The assay can be described thus: biochemical. Conditions: for remaining activity at 100 µM: read-out: α-Gal % Ra (% remaining activity at 100 µM).
α-galactosidase (green coffee beans), sequence (Q42656 16-378): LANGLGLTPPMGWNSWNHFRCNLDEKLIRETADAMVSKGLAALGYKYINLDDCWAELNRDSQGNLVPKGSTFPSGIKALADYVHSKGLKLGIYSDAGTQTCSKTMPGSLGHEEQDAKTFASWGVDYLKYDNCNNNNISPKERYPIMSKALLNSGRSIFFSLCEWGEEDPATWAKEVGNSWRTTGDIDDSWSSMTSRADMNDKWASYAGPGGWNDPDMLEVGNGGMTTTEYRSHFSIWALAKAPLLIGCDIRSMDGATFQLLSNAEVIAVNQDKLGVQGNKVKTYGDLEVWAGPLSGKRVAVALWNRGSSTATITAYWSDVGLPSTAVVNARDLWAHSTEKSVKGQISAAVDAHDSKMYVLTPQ
The target of assay [7] is β-galactosidase (Escherichia coli) (Escherichia coli, UniProt P00722). The assay can be described thus: biochemical. The conditions noted are these: for remaining activity at 100 µM: read-out: β-Gal % Ra (% remaining activity at 100 µM).
β-galactosidase (Escherichia coli), sequence (P00722 2-1024): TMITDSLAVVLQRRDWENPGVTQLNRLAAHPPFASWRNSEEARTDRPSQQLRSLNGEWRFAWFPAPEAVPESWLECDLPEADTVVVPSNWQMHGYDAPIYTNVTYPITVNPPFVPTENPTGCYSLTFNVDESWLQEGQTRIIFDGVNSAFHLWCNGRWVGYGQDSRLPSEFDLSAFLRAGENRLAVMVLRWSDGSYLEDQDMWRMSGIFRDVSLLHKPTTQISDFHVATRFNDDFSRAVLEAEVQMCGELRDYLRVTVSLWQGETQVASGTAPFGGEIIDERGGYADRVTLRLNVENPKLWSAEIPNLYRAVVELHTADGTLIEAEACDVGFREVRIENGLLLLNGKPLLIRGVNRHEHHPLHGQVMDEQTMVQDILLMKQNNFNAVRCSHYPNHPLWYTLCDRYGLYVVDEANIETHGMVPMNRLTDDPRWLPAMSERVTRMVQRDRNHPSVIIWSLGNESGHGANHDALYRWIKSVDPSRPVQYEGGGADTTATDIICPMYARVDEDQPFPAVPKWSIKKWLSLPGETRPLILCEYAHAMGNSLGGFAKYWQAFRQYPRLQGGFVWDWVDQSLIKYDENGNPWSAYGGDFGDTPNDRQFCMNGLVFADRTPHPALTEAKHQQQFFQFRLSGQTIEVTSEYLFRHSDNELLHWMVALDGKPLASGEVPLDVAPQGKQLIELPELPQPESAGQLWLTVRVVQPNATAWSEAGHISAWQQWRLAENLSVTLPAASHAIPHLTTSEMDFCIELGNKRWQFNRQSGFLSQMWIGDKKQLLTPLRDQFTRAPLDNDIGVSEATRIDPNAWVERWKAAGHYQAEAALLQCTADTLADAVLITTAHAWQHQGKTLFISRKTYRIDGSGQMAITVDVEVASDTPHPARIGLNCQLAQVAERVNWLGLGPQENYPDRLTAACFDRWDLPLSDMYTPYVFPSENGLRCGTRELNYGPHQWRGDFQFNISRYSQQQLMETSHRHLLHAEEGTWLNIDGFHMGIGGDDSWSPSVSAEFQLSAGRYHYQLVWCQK
Assay [8] has as its target T4, α-mannosidase (jack bean) (Canavalia ensiformis, UniProt C0HJB3).
T4 sequence (C0HJB3 1-562 limits assumed): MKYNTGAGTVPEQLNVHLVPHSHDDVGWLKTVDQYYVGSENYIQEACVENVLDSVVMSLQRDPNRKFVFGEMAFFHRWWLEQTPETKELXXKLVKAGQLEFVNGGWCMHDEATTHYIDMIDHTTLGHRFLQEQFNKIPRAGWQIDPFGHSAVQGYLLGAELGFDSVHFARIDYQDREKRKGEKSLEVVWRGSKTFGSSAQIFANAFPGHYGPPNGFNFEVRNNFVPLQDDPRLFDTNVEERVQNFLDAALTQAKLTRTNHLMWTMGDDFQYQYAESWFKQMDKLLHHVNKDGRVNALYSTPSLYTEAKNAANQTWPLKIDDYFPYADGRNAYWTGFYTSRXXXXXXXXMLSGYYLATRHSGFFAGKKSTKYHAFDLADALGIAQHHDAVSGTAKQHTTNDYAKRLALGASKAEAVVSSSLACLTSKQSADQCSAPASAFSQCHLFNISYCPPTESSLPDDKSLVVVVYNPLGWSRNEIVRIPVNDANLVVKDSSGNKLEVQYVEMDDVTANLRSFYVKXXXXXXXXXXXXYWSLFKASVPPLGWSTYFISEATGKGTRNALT
T4 sequence (C0HJB3 563-981 partner limits assumed): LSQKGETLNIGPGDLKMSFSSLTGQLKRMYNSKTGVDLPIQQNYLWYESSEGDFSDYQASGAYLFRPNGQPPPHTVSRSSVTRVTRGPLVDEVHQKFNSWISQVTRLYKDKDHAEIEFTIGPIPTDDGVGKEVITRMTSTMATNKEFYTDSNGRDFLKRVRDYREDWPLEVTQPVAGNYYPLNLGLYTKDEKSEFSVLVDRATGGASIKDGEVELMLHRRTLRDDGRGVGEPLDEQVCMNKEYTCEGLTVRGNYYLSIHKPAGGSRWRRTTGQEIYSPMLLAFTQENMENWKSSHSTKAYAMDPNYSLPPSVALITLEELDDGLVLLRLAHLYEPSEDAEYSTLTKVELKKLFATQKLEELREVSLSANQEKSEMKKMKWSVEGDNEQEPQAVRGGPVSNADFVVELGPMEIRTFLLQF
Kind of assay: Glycosidase inhibition assay, α-mannosidase. Type of assay: biochemical. Conditions: for remaining activity at 100 µM: read-out: α-Man % Ra (% remaining activity at 100 µM). The method in brief:
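Enzyme starts the reaction with test compound at 100 µM. After 4–5 min at room temperature, 0.2 M sodium borate (pH 9.8) quenches it. Absorbance is read at 405 nm and reported as % remaining activity.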

Assay [9] has as its system β-mannosidase (Roman snail). The assay can be described thus: Glycosidase inhibition assay, β-mannosidase. Conditions: 100 µM compound; substrate at Km. Type of assay: biochemical. The method in brief: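 Test compound is at 100 µM. Enzyme addition starts the reaction, which runs 4–5 min at room temperature before quenching with 0.2 M sodium borate (pH 9.8). Absorbance is read at 405 nm and given as % remaining activity.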

Setting [10] is: 100 µM compound, substrate at Km.

Changes are numbered by the printed parent chain.

Broadly, the IC50 is the concentration at which inhibition is half-maximal. As usually defined, the remaining activity is what remains of the control signal, in per cent.

As to `CCCCN1CCC[C@@H](O)[C@H](O)[C@@H](O)C1` [Compound 1, (3S,4S,5R)-1-Butylazocane-3,4,5-triol], the “ceramide-specific glucosyltransferase IC50 (C57BL/6, mouse)” value in [1] is on record as “n.i”. For the same compound, in [2], the “ceramide-specific glucosyltransferase IC50 (LE rat)” value is “n.i”. Further, in assay [3], the “β-glucosidase 2 IC50 (LE rat)” value was “did not show inhibitory activity and n.i”. The “α-Glc % Ra (% remaining activity at 100 µM)” value in assay [4] amounted to 93%. The “β-Glc % Ra (% remaining activity at 100 µM)” value in assay [5] was 37%. Further, the IC50 in assay [5] (read-out: β-Glc IC50) was found to be 87 µM. For the same compound, the values for the remaining activity at 100 µM in assay [6], in assay [7] and in assay [8] were 100%, 98% and 100%, respectively. Further, the “β-Man % Ra (% remaining activity at 100 µM)” value in [9] worked out at 100%.

As to `CCCCN1C[C@@H](O)[C@@H](O)[C@@H](O)[C@H](O)[C@@H](O)C1` [Compound 5, (3S,4R,5S,6R,7R)-1-Butylazocane-3,4,5,6,7-pentaol], in assay [1], the “ceramide-specific glucosyltransferase IC50 (C57BL/6, mouse)” value is “n.i”. Moreover, the “ceramide-specific glucosyltransferase IC50 (LE rat)” value in assay [2] is “n.i”. The “β-glucosidase 2 IC50 (LE rat)” value in [3] is “did not show inhibitory activity and n.i”. For the same compound, the “α-Glc % Ra (% remaining activity at 100 µM)” value in [4] is listed as 89%. Moreover, the “β-Glc % Ra (% remaining activity at 100 µM)” value in assay [5] is 87%. Also, the “α-Gal % Ra (% remaining activity at 100 µM)” value in assay [6] (setting [10]) turned out to be 100%. In assay [7] (setting [10]), the “β-Gal % Ra (% remaining activity at 100 µM)” value turned out to be 95%. The “α-Man % Ra (% remaining activity at 100 µM)” value in assay [8] (setting [10]) is on record as 100%. The “β-Man % Ra (% remaining activity at 100 µM)” value in assay [9] is recorded as 100%.

As for `CCCCCCCCCN1C/C=C\[C@@H](O)[C@H](O)[C@@H](O)C1` [Compound 4, (3S,4S,5R,Z)-1-Nonyl-1,2,3,4,5,8-hexahydroazocine-3,4,5-triol], in assay [1], the “ceramide-specific glucosyltransferase IC50 (C57BL/6, mouse)” value was “n.i”. Further, in [2], the “ceramide-specific glucosyltransferase IC50 (LE rat)” value is recorded as “n.i”. In assay [3], this compound came in with an IC50 of 904 µM. Moreover, the “α-Glc % Ra (% remaining activity at 100 µM)” value in assay [4] was found to be 90%. The “β-Glc % Ra (% remaining activity at 100 µM)” value in assay [5] stood at 44%. The remaining activity at 100 µM in assay [6] was 100%; in assay [7], 90%; in [8], 100%. The “β-Man % Ra (% remaining activity at 100 µM)” value in [9] is on record as 99%.

Regarding `CCCCCCCCCN1[C@@H](CO)C(O)[C@@H]1CO` [Compound 27, ((2S,4S)-3-Hydroxy-1-nonyl-azetidine-2,4-diyl)dimethanol], the 50% inhibitory concentration (IC50) in assay [1] is over 300 µM; in assay [2] it was over 300 µM; in assay [3] it was 70 µM. Moreover, the “α-Glc % Ra (% remaining activity at 100 µM)” value in assay [4] was determined as 100%. Besides, the “β-Glc % Ra (% remaining activity at 100 µM)” value in assay [5] was 95%. Besides, the remaining activity at 100 µM in assay [6] worked out at 57%; in assay [7], 99%; in assay [8], 99%. For the same compound, in [9], the “β-Man % Ra (% remaining activity at 100 µM)” value amounted to 106%.

In the case of `CCCCN1[C@@H](CO)C(O)[C@@H]1CO` [Compound 26, ((2S,4S)-1-Butyl-3-hydroxyazetidine-2,4-diyl)dimethanol], the IC50 in assay [1], in assay [2] and in assay [3] was over 300 µM throughout. For the same compound, the “α-Glc % Ra (% remaining activity at 100 µM)” value in assay [4] is given as 90%. Moreover, the “β-Glc % Ra (% remaining activity at 100 µM)” value in [5] is given as 82%. The values for the remaining activity at 100 µM in [6], in assay [7] and in [8] were 98%, 96% and 98%, respectively. Moreover, the “β-Man % Ra (% remaining activity at 100 µM)” value in [9] amounted to 95%.

With `CCCCN1[C@H](CO)C(O)[C@H]1CO` [Compound 22, ((2R,4R)-1-Butyl-3-hydroxyazetidine-2,4-diyl)dimethanol], the IC50 in [1], in assay [2] and in assay [3] was over 300 µM each time. For the same compound, in assay [4], the “α-Glc % Ra (% remaining activity at 100 µM)” value came to 100%. The “β-Glc % Ra (% remaining activity at 100 µM)” value in assay [5] is listed as 93%. The remaining activity at 100 µM is 100% in assay [6], 99% in assay [7] and 99% in assay [8]. Also, the “β-Man % Ra (% remaining activity at 100 µM)” value in [9] worked out at 99%.

Regarding `CCCCCCCCCN1[C@H](CO)C(O)[C@H]1CO` [Compound 23, ((2R,4R)-3-Hydroxy-1-nonylazetidine-2,4-diyl)dimethanol], the IC50 in [1], in [2] and in [3] was over 300 µM throughout. Moreover, in assay [4], the “α-Glc % Ra (% remaining activity at 100 µM)” value is recorded as 100%. For the same compound, the “β-Glc % Ra (% remaining activity at 100 µM)” value in [5] was 95%. Also, the remaining activity at 100 µM in assay [6] was determined as 99%; in [7], 88%; in assay [8], 100%. For the same compound, in assay [9], the “β-Man % Ra (% remaining activity at 100 µM)” value was found to be 115%.
